According to ChEMBL document CHEMBL5038599, “Identification of Thiazoyl Guanidine Derivatives as Novel Antifungal Agents Inhibiting Ergosterol Biosynthesis for Treatment of Invasive Fungal Infections” (J Med Chem, 2021):
Converted amounts (≈) assume the structure as drawn.

Assays:
[1] = test system: Candida albicans; assay: Antifungal activity against Candida albicans ATCC 90028 assessed as inhibition of fungal growth incubated for 24 hrs by broth microdilution method; type: functional
Outline: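 Yeast cells were adjusted to about 2 × 10³ CFU/mL and broth microdilution was run for 24 h at 35 °C. Medium was YNB with 2% glucose and complete amino-acid mix, buffered to pH 7.0 with 50 mM MOPS. MIC was the lowest concentration giving >50% growth reduction versus untreated control, read by optical density at 600 nm.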

[2] = test system: Aspergillus fumigatus; assay: Antifungal activity against Aspergillus fumigatus ATCC 204305 assessed as inhibition of fungal growth […] by broth microdilution method; type: functional
[3] = test system: Aspergillus fumigatus; assay: Antifungal activity against Aspergillus fumigatus ATCC 204305 assessed as inhibition of fungal growth incubated for 48 hrs in presence of 50% heat-inactivated bovine serum by broth microdilution method; type: functional; conditions: ATCC 204305, 48 h, in the assay text read “incubated for 48 hrs” for “incubated for 24 hrs”
Outline: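 Broth microdilution per CLSI M38-A2 with modifications. Conidia at about 1 × 10⁴ CFU/mL were grown for 48 h at 35 °C in YNB with 2% glucose and complete amino-acid mix, buffered to pH 7.0 with 50 mM MOPS. Medium was with or without 50% heat-inactivated bovine serum. MIC was the lowest concentration giving no visible growth.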

[4] = Metabolic stability in rat liver microsomes assessed as parent compound remaining at 0.5 uM incubated for 30 mins by LC/MS/MS analysis; type: ADME, Microsome; conditions: read-out: Stability
Outline: (§1)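 Compound at 0.5 μM was incubated with liver microsomes at 0.5 mg protein/mL at 37 °C. Buffer was 50 mM Tris-HCl pH 7.4 with 150 mM KCl, 10 mM MgCl2 and 1 mM NADPH. Reactions were stopped at 0 and 30 min with MeCN/MeOH 1:1. Percent remaining was taken from LC/MS/MS peak area ratio, in duplicate.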

[5] = Metabolic stability in human liver microsomes assessed as parent compound remaining at 0.5 uM incubated for 30 mins by LC/MS/MS analysis; type: ADME, Microsome; conditions: read-out: Stability; outline: as §1
[6] = test system: Aspergillus fumigatus; assay: Antifungal activity against Aspergillus fumigatus ATCC 204305 assessed as inhibition of fungal growth incubated for 48 hrs by broth microdilution method; conditions: ATCC 204305, 48 h
[7] = Clearance in Sprague-Dawley rat at 0.5 mg/kg, iv measured upto 1440 mins by LC/MS/MS analysis; type: ADME, organism-based; conditions: in vivo
[8] = Unbound fraction in Sprague-Dawley rat at 0.5 mg/kg, iv measured upto 1440 mins by LC/MS/MS analysis; type: ADME, organism-based; conditions: in vivo
[9] = Volume of distribution at steady state in Sprague-Dawley rat at 0.5 mg/kg, iv measured upto 1440 mins by LC/MS/MS analysis; type: ADME, organism-based; conditions: in vivo, read-out: Vdss

Compound	MIC50 [1] [µg/mL]	MIC50 [2] [µg/mL]	remaining at 0.5 h, 0.5 µM [4] [%]	remaining at 0.5 h, 0.5 µM [5] [%]	MIC [6] [µg/mL]	further results
c1cncc(-c2nc(-c3csc(N=C4NCCCN4)n3)cs2)c1	–	–	19	78	0.5 (≈ 1.46 µM)	MIC50 [3]: 2 µg/mL
c1ccc(-c2nc(-c3csc(N=C4NCCCN4)n3)co2)cc1	0.063 (≈ 0.194 µM)	16 (≈ 49.2 µM)	–	–	–	–
Oc1ccc(-c2nc(-c3csc(N=C4NCCCN4)n3)cs2)cc1	–	–	53	86	2 (≈ 5.59 µM)	MIC50 [3]: > 16 µg/mL
c1ccc(-c2nc(-c3csc(N=C4NCCCN4)n3)cs2)nc1	–	–	–	–	16 (≈ 46.7 µM)	–
O=C(O)c1ccc(-c2nc(-c3csc(N=C4NCCCN4)n3)cs2)cc1	–	–	–	–	> 16	–
c1cc(-c2nc(-c3csc(N=C4NCCCN4)n3)cs2)ccn1	–	–	9	58	0.5 (≈ 1.46 µM)	MIC50 [3]: 4 µg/mL

More lines, main results first:

MIC50 [1] [µg/mL]	MIC50 [2] [µg/mL]	remaining at 0.5 h, 0.5 µM [4] [%]	remaining at 0.5 h, 0.5 µM [5] [%]	MIC [6] [µg/mL]	Compound	further results
8 (≈ 20.4 µM)	> 16	–	–	–	Cc1ccc(Oc2ccccc2-c2csc(/N=C3\NCCCN3C)n2)c(C)c1	–
> 16	> 16	–	–	–	CNC(=Nc1nc(-c2ccccc2Oc2ccc(C)cc2C)cs1)NC	–
4 (≈ 13.5 µM)	> 16	–	–	–	Cc1ccc(Oc2ccccc2-c2csc(N)n2)c(C)c1	–
0.063 (≈ 0.185 µM)	4 (≈ 11.7 µM)	30	70	–	c1ccc(-c2cc(-c3csc(N=C4NCCCN4)n3)cs2)cc1	–
< 0.063	0.5 (≈ 1.46 µM)	31	83	–	c1ccc(-c2nc(-c3csc(N=C4NCCCN4)n3)cs2)cc1	clearance [7]: 33.1 mL/min/kg; MIC50 [3]: 8 µg/mL; fraction unbound at 24 h [8]: 0.0104; Vd [9]: 7.25 L/kg
0.5 (≈ 1.34 µM)	4 (≈ 10.7 µM)	–	–	–	Cc1ccc(Oc2ccccc2-c2cccc(N=C3NCCCN3)n2)c(C)c1	–
> 16	> 16	–	–	–	Cc1ccc(Oc2ccccc2-c2csc(Nc3ccccn3)n2)c(C)c1	–
> 16	> 16	–	–	–	Cc1ccc(Oc2ccccc2-c2cnc(N=C3NCCCN3)s2)c(C)c1	–
0.5 (≈ 1.37 µM)	> 16	–	–	–	Cc1ccc(Oc2ccccc2-c2csc(N=C3NCCN3)n2)c(C)c1	–
